This note sets out measurements from ChEMBL document CHEMBL3112463, “Synthesis and biological activity of polyalthenol and pentacyclindole analogues” (2014).

Holding throughout (format): functional
One assay has as its system WiDr. The assay is described as follows: Antiproliferative activity against human WiDr cells assessed as growth inhibition after 48 hrs by SRB assay. The essentials:
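WiDr cells seeded at 20,000 cells/well after trypsinization into antibiotic-containing medium (trypan blue viability >97%). Culture at 37 °C, 5% CO₂ with foetal calf serum and 2 mM L-glutamine. Exposure to triplicate compound dilutions from DMSO stocks (0.25% v/v DMSO control) started day 1, lasting 48 h. Fixed with ice-cold 50% TCA, 60 min at 4 °C, then SRB, OD 492 nm background-subtracted.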

For another assay, the system named is A549. The assay is described as follows: Antiproliferative activity against human A549 cells assessed as growth inhibition after 48 hrs by SRB assay. The settings on record: A549, 48 h. The essentials:
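Cells kept in medium with foetal calf serum and 2 mM L-glutamine at 37 °C, 5% CO₂. Trypsinized, resuspended in penicillin/streptomycin medium, >97% trypan blue viability, seeded at 10,000 cells/well. Compounds from DMSO stocks (0.25% v/v DMSO control), triplicate dilutions, added day 1 for 48 h. Fixed with cold 50% TCA for 60 min at 4 °C, then SRB staining, OD 492 nm, background corrected.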

The nature of assay [1]: Antiproliferative activity against human HBL100 cells assessed as growth inhibition after 48 hrs by SRB assay. The settings on record: HBL-100, 48 h. The essentials: (§1)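 Cells maintained at 37 °C, 5% CO₂ in medium with foetal calf serum and 2 mM L-glutamine. Trypsinized into antibiotic medium, >97% viable by trypan blue, plated at 10,000 cells/well. Triplicate dilutions from DMSO stocks (0.25% v/v DMSO control) added on day 1 for 48 h. TCA fixation (50%, 4 °C, 60 min), SRB stain, OD 492 nm corrected for medium-only blank.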

The test system of a further assay is T47D. In words: Antiproliferative activity against human T47D cells assessed as growth inhibition after 48 hrs by SRB assay. Summed up: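 T-47D cells grown at 37 °C, 5% CO₂ in serum- and 2 mM L-glutamine-containing medium. Trypsinized, viability >97% by trypan blue, seeded at 15,000 cells/well. Compounds added day 1 in triplicate dilutions (DMSO vehicle 0.25% v/v as control) for 48 h. Cold 50% TCA fixation 60 min at 4 °C, SRB read at 492 nm with blank correction.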
A general note: Sulforhodamine B stains cellular protein and so reports cell mass.

A further assay concerns SW1573. In words: Antiproliferative activity against human SW1573 cells assessed as growth inhibition after 48 hrs by SRB assay. The settings on record: SW1573, 48 h. Summed up:
as §1

A further assay has as its system HeLa. The assay is described as follows: Antiproliferative activity against human HeLa cells assessed as growth inhibition after 48 hrs by SRB assay. Summed up: as §1

A word on the GI50: it is the concentration that inhibits growth by half.

Bounds are passed on as bounds.

As to `COC(=O)[C@@]1(C)CC[C@@H]2C3=C1CC[C@@H](C)[C@]3(C)C[C@@H]1c3cc(Br)ccc3N[C@H]21`, the concentration for 50% growth inhibition (GI50) in the assay on WiDr turned out to be 55 µM; in the assay on A549 it was 40 µM; in assay [1], 34 µM; in the assay on T47D, 31 µM; in the assay on SW1573, 45 µM; in the assay with HeLa it was 25 µM.

Regarding `COC(=O)[C@@]1(C)CCC=C2[C@@H]1CC[C@@H](C)[C@]2(C)Cc1c[nH]c2ccc(C)cc12`, the GI50 in the assay on WiDr stood at 22 µM; in the assay on A549, 17 µM; in assay [1] it was 18 µM; in the assay with T47D it was 20 µM; in the assay on SW1573 it was 15 µM; in the assay with HeLa, 14 µM.

With `COC(=O)[C@@]1(C)CCC=C2[C@@H]1CC[C@@H](C)[C@]2(C)Cc1c[nH]c2ccc(Cl)cc12`, the GI50 worked out at 20 µM in the assay with WiDr; 16 µM with A549; 17 µM in assay [1]; 17 µM with T47D; 11 µM in the assay on SW1573; 11 µM in the assay with HeLa.

On to `COC(=O)[C@@]1(C)CCC=C2[C@@H]1CC[C@@H](C)[C@]2(C)Cc1c[nH]c2c(C)cccc12`, for which the GI50 came to 26 µM with WiDr; 11 µM in the assay with A549; 8 µM in assay [1]; 18 µM in the assay on T47D; 7.8 µM in the assay with SW1573; 4.9 µM in the assay with HeLa.

Turning to `COC(=O)[C@@]1(C)CCC=C2[C@@H]1CC[C@@H](C)[C@]2(C)Cc1c[nH]c2c(Br)cccc12`, the 50% growth inhibitory concentration (GI50) in the assay with WiDr was found to be 32 µM; with A549 it was 22 µM; in assay [1], 18 µM; in the assay on T47D, 24 µM; with SW1573, 14 µM; with HeLa, 13 µM.

Take `COC(=O)[C@@]1(C)CCC=C2[C@@H]1CC[C@@H](C)[C@]2(C)Cc1c[nH]c2c(Cl)cccc12`: the GI50 came to 31 µM in the assay with WiDr; 22 µM in the assay on A549; 19 µM in assay [1]; 24 µM in the assay on T47D; 14 µM with SW1573; 14 µM with HeLa.

With `COC(=O)[C@@]1(C)CCC=C2[C@@H]1CC[C@@H](C)[C@]2(C)Cc1c(C)[nH]c2ccc(C)cc12`, the 50% growth inhibitory concentration (GI50) in the assay with WiDr was 28 µM; with A549 it was 26 µM; in assay [1] it was 25 µM; in the assay on T47D, 31 µM; in the assay with SW1573 it was 18 µM; in the assay on HeLa it was 17 µM.

Consider `COC(=O)[C@@]1(C)CCC=C2[C@@H]1CC[C@@H](C)[C@]2(C)Cc1c(C)[nH]c2ccc(C(F)(F)F)cc12`, for which the GI50 in the assay with WiDr stood at 21 µM; with A549, 17 µM; in assay [1], 16 µM; with T47D, 21 µM; in the assay on SW1573 it was 15 µM; in the assay with HeLa, 12 µM.

As for `COC(=O)[C@@]1(C)CCC=C2[C@@H]1CC[C@@H](C)[C@]2(C)Cc1c(C)[nH]c2c(C)cccc12`, the concentration for 50% growth inhibition (GI50) in the assay with WiDr was determined as 21 µM; with A549 it was 14 µM; in assay [1] it was 16 µM; with T47D, 19 µM; with SW1573, 15 µM; in the assay with HeLa it was 14 µM.

On to `COC(=O)[C@@]1(C)CCC=C2[C@@H]1CC[C@@H](C)[C@]2(C)Cc1c(C)[nH]c2c(Br)cccc12`, for which the GI50 in the assay on WiDr was found to be 38 µM; in the assay on A549, 27 µM; in assay [1] it was 27 µM; in the assay on T47D it was 31 µM; in the assay on SW1573, 25 µM; in the assay on HeLa, 22 µM.

As for `COC(=O)[C@@]1(C)CCC=C2[C@@H]1CC[C@@H](C)[C@]2(C)Cc1c(C)[nH]c2c(Cl)cccc12`, the GI50 in the assay with WiDr was 29 µM; in the assay on A549 it was 20 µM; in assay [1] it was 22 µM; with T47D, 27 µM; in the assay with SW1573, 19 µM; in the assay with HeLa, 17 µM.

`COC(=O)[C@@]1(C)CCC=C2[C@@H]1CC[C@@H](C)[C@]2(C)Cc1c(/C=C/[N+](=O)[O-])[nH]c2ccccc12`: the concentration for 50% growth inhibition (GI50) came out at 21 µM with WiDr; 13 µM with A549; 16 µM in assay [1]; 15 µM with T47D; 13 µM in the assay with SW1573; 6.9 µM in the assay with HeLa.

Take `COC(=O)[C@@]1(C)CCC=C2[C@@H]1CC[C@@H](C)[C@]2(C)Cc1c(C)n(C(c2ccccc2)c2ccccc2)c2ccc(Cl)cc12`: the concentration for 50% growth inhibition (GI50) (in the assay with WiDr; in the assay with A549; in assay [1]; with T47D; in the assay on SW1573; with HeLa) was more than 100 µM each time.

Consider `COC(=O)[C@@]1(C)CC[C@@H]2C3=C1CC[C@@H](C)[C@]3(C)C[C@@H]1c3ccccc3N[C@H]21`, for which the GI50 with WiDr worked out at 50 µM; in the assay on A549, 39 µM; in assay [1], 78 µM; in the assay on T47D, 35 µM; in the assay with SW1573, 30 µM; in the assay on HeLa, 19 µM.

For the compound `COC(=O)[C@@]1(C)CC[C@@H]2C3=C1CC[C@@H](C)[C@]3(C)C[C@@H]1c3cc(C)ccc3N[C@H]21`, the GI50 in the assay on WiDr turned out to be 32 µM; in the assay with A549 it was 27 µM; in assay [1], 15 µM; in the assay on T47D it was 23 µM; with SW1573 it was 23 µM; with HeLa, 18 µM.

Regarding `COC(=O)[C@@]1(C)CC[C@@H]2C3=C1CC[C@@H](C)[C@]3(C)C[C@@H]1c3cc(Cl)ccc3N[C@H]21`, the GI50 came to 48 µM with WiDr; 35 µM with A549; 28 µM in assay [1]; 28 µM in the assay with T47D; 38 µM in the assay on SW1573; 23 µM with HeLa.

With `COC(=O)[C@@]1(C)CC[C@@H]2C3=C1CC[C@@H](C)[C@]3(C)C[C@@H]1c3cc(F)ccc3N[C@H]21`, the GI50 amounted to 32 µM in the assay on WiDr; 25 µM with A549; 18 µM in assay [1]; 27 µM with T47D; 27 µM in the assay on SW1573; 20 µM in the assay on HeLa.

`COC(=O)[C@@]1(C)CC[C@@H]2C3=C1CC[C@@H](C)[C@]3(C)C[C@@H]1c3cc(OC)ccc3N[C@H]21`: the GI50 came to 25 µM in the assay with WiDr; 22 µM in the assay on A549; 15 µM in assay [1]; 19 µM in the assay with T47D; 25 µM in the assay with SW1573; 20 µM with HeLa.

For the compound `COC(=O)[C@@]1(C)CC[C@@H]2C3=C1CC[C@@H](C)[C@]3(C)C[C@@H]1c3cccc(C)c3N[C@H]21`, the GI50 was 43 µM in the assay with WiDr; 30 µM in the assay on A549; 32 µM in assay [1]; 29 µM in the assay with T47D; 31 µM in the assay on SW1573; 22 µM in the assay on HeLa.

Regarding `COC(=O)[C@@]1(C)CC[C@@H]2C3=C1CC[C@@H](C)[C@]3(C)C[C@@H]1c3cccc(Br)c3N[C@H]21`, the GI50 was 54 µM in the assay with WiDr; 42 µM with A549; 40 µM in assay [1]; 37 µM with T47D; 44 µM with SW1573; 22 µM in the assay on HeLa.

Take `COC(=O)[C@@]1(C)CC[C@@H]2C3=C1CC[C@@H](C)[C@]3(C)C[C@@H]1c3cccc(Cl)c3N[C@H]21`: the 50% growth inhibitory concentration (GI50) in the assay on WiDr was 67 µM; with A549 it was 54 µM; in assay [1], 52 µM; with T47D, 50 µM; with SW1573, 49 µM; with HeLa, 31 µM.

As to `COC(=O)[C@@]1(C)CC[C@@H]2C3=C1CC[C@@H](C)[C@]3(C)Cc1c2[nH]c2ccc(Br)cc12`, the GI50 with WiDr was 22 µM; in the assay with A549, 17 µM; in assay [1] it was 16 µM; in the assay with T47D, 21 µM; in the assay with SW1573, 12 µM; in the assay on HeLa it was 14 µM.

Consider `COC(=O)[C@@]1(C)CC[C@@H]2C3=C1CC[C@@H](C)[C@]3(C)Cc1c2[nH]c2c(C)cccc12`, for which the GI50 was found to be 22 µM with WiDr; 16 µM in the assay with A549; 13 µM in assay [1]; 23 µM with T47D; 16 µM in the assay with SW1573; 12 µM in the assay on HeLa.

For `COC(=O)[C@@]1(C)CC[C@@H]2C3=C1CC[C@@H](C)[C@]3(C)Cc1c2[nH]c2c(Br)cccc12`, the GI50 amounted to 37 µM in the assay with WiDr; 35 µM in the assay on A549; 26 µM in assay [1]; 31 µM in the assay on T47D; 26 µM in the assay with SW1573; 18 µM in the assay with HeLa.

As to `COC(=O)[C@@]1(C)CC[C@@H]2C3=C1CC[C@@H](C)[C@]3(C)Cc1c2[nH]c2c(Cl)cccc12`, the 50% growth inhibitory concentration (GI50) in the assay with WiDr was found to be 21 µM; in the assay with A549 it was 21 µM; in assay [1], 16 µM; in the assay on T47D, 21 µM; in the assay on SW1573, 17 µM; in the assay with HeLa it was 12 µM.
